The pIC50 is the negative decadic logarithm of the IC50, by convention in mol/L. What is called clearance is the rate of elimination divided by the concentration. Read a low clearance as a low capacity for elimination. A word on the bioavailability: it is the share of a dose that reaches the circulation, judged against a reference dose that is usually intravenous. A lower bioavailability goes with little systemic uptake. For orientation: half-life means the time needed for the level to fall by half in the phase considered. In general, AUC(0-t) refers to exposure summed from dosing to a finite time, without extrapolation to infinity. A word on the Cmax: it is the peak of the concentration-time curve. One may read the Tmax as the time at which the peak concentration occurs. The AUC(0-inf) is total exposure, with the tail of the curve extrapolated. The low end stands for low exposure, the high end for high exposure. By AUC is commonly meant the area under the concentration-time curve, a measure of exposure. Read a high AUC as more exposure.

The source of these data is ChEMBL document CHEMBL4043246, “Discovery of novel [1,2,4]triazolo[4,3-a]quinoxaline aminophenyl derivatives as BET inhibitors for cancer treatment” (Bioorg Med Chem Lett, 2017).

Each structure is given as a SMILES string. pIC50: −log10 of the molar value. Some results are limits rather than exact numbers.

Data set [1] in a line: Antiproliferative activity against human TY82 cells. In kind it is functional, cell-based.
In data set [2] the target is Bromodomain-containing protein 4 (Homo sapiens, UniProt O60885). Nature of the data set: Inhibition of BRD4 BD1-BD2 (unknown origin) using tetraacetylated histone peptide as substrate after 2 hrs by alphascreen assay. On the technique in general: In Alpha technology, singlet oxygen from a donor bead excites a nearby acceptor bead.
The next data set has as its system THP-1. The data set can be described thus: Antiproliferative activity against human THP1 cells. The class given is functional, cell-based.
Data set [3] in a line: Stability in human liver microsomes assessed as parent compound remaining after 30 mins. In kind it is ADME, microsome. As to conditions: read-out: Stability. In outline:
(§1)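 Incubated in vitro with mouse, rat or human liver microsomes for 30 minutes. Result expressed as percent of parent compound remaining.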

Data set [4] is described as follows: Stability in mouse liver microsomes assessed as parent compound remaining after 30 mins. In kind it is ADME, microsome. As to conditions: read-out: Stability. In outline: as §1
On the technique in general: Liver microsomes are a subcellular fraction often used to study metabolism.

Data set [5] can be described thus: Clearance in rat at 2 mg/kg, iv. The class given is ADME, organism-based. The conditions noted are these: in vivo.
Data set [6] is described as follows: Oral bioavailability in rat at 5 mg/kg. The conditions noted are these: in vivo. The class given is ADME, organism-based. In outline:
(§2)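 Rat pharmacokinetics after a single intravenous dose of 2 mg/kg or oral doses of 5 mg/kg and 20 mg/kg. Reported parameters are Tmax, Cmax, T1/2, AUCt, AUC∞, CL, Vss and F(%). CL, Vss and F come from the intravenous/oral 2 and 5 mg/kg arms.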

Data set [7] is described as follows: Volume of distribution at steady state in rat at 2 mg/kg, iv. The class given is ADME, organism-based. The conditions noted are these: in vivo, read-out: Vdss. In outline: as §2
The test system of data set [8] is Rattus norvegicus. Nature of the data set: Half life in rat at 5 mg/kg, po. In kind it is ADME, organism-based. The conditions noted are these: in vivo. In outline: (§3)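 Rat pharmacokinetics with single intravenous (2 mg/kg) or oral (5 or 20 mg/kg) dosing. Terminal half-life is reported in hours.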
Data set [9] is described as follows: Half life in rat at 2 mg/kg, iv. In kind it is ADME, organism-based. The conditions noted are these: in vivo. In outline:
as §3

Data set [10] is described as follows: AUCt in rat at 5 mg/kg, po. In kind it is ADME, organism-based. As to conditions: in vivo. In outline:
(§4)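 Rat pharmacokinetics with single dosing, either intravenous at 2 mg/kg or oral at 5 or 20 mg/kg. AUC is reported both to the last time point (AUCt) and extrapolated to infinity, in ug.hr/mL.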

For data set [11], the system named is Rattus norvegicus. Nature of the data set: Cmax in rat at 5 mg/kg, po. The class given is ADME, organism-based. On the set-up: dose 5 mg/kg, route oral. As to conditions: in vivo. In outline:
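Peak plasma level after single oral dosing in rat at 5 or 20 mg/kg. Cmax is given in mg/mL as printed, with Tmax in hours.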

Data set [12] can be described thus: AUCt in rat at 2 mg/kg, iv. In kind it is ADME, organism-based. The conditions noted are these: in vivo. The method, boiled down: as §4
The subject of data set [13] is Rattus norvegicus. The data set can be described thus: Tmax in rat at 5 mg/kg, po. In kind it is ADME, organism-based. As to conditions: in vivo. The method, boiled down:
as §2

Data set [14] in a line: AUCinfinity in rat at 2 mg/kg, iv. On the set-up: dose 2 mg/kg, time infinity, route intravenous. The class given is ADME, organism-based. As to conditions: in vivo. The method, boiled down:
as §4

Data set [15] has as its system Rattus norvegicus. The data set can be described thus: AUCinfinity in rat at 5 mg/kg, po. The class given is ADME, organism-based. More on the design: dose 5 mg/kg, time infinity, route oral. The conditions noted are these: in vivo. The method, boiled down: as §4
Data set [16] in a line: Stability in rat liver microsomes assessed as parent compound remaining after 30 mins. The conditions noted are these: read-out: Stability. In kind it is ADME, microsome. In outline: as §1

`CC(=O)NCc1cccc(Nc2nc3ccccc3n3c(C)nnc23)c1`: the pIC50 was below 5.00 in [1] and 6.28 in data set [2].

As to `CCNC(=O)C[C@@H]1N=C(c2ccc(Cl)cc2)c2cc(OC)ccc2-n2c(C)nnc21` [MOLIBRESIB], the pIC50 in [1] was 6.41; in the data set on THP-1, 6.54.

As to `Cc1nnc2c(Nc3ccc(NC(=O)OC(C)(C)C)cc3)nc3ccccc3n12`, the pIC50 in [1] was below 5.00; in data set [2] it was 5.19.

On to `Cc1nnc2c(Nc3cccc(NC(=O)OC(C)(C)C)c3)nc3ccccc3n12`, for which the pIC50 in data set [1] was below 5.00; in [2], 6.92.

For `Cc1sc2c(c1C)C(c1ccc(Cl)cc1)=N[C@@H](CC(=O)Nc1ccc(O)cc1)c1nnc(C)n1-2` [BIRABRESIB], the pIC50 in data set [1] is 7.17; with THP-1, 7.48.

`CC(C)(C)OC(=O)NCc1cccc(Nc2nc3ccccc3n3c(-c4ccccc4)nnc23)c1` had a pIC50 in data set [2] below 5.00.

In the case of `CC(C)(C)OC(=O)NCc1cccc(Nc2nc3ccccc3n3c(C(F)(F)F)nnc23)c1`, the pIC50 in data set [2] was below 5.00.

Regarding `Cc1nnc2c(Nc3cccc(CNC(=O)C(C)(C)C)c3)nc3ccccc3n12`, the pIC50 in data set [1] is below 5.00; in data set [2], 7.01.

On to `Cc1nnc2c(Nc3cccc(CNC(=O)c4ccccc4)c3)nc3ccccc3n12`, for which the pIC50 in [1] is 5.07; in data set [2], 6.19.

For the molecule `Cc1nnc2c(Nc3cccc(CNC(=O)OC(C)(C)C)c3)nccn12`, the pIC50 is below 5.00 in [1] and 5.82 in [2].

Take `CCOC(=O)NCc1cccc(Nc2nc3ccccc3n3c(C)nnc23)c1`: the pIC50 was below 5.00 in data set [1], 6.80 in data set [2] and below 5.00 with THP-1.

As for `CC(C)(C)OC(=O)NCc1cccc(Nc2nc3ccccc3n3cnnc23)c1`, the pIC50 in [2] was below 5.00.

For the molecule `Cc1nnc2c(Nc3ccc(CNC(=O)OC(C)(C)C)cc3)nc3ccccc3n12`, the pIC50 in data set [1] was below 5.00; in [2] it was 5.57.

Take `CCC(=O)NCc1cccc(Nc2nc3ccccc3n3c(C)nnc23)c1`: the values for the pIC50 in data set [1] and in data set [2] were 5.12 and 6.70, respectively.

Turning to `Cc1nnc2c(Nc3cccc(CNC(=O)OC(C)(C)C)c3)nc3ccccc3n12`, the remaining at 0.5 h in data set [3] was found to be 27%; in [4], 0.12%; in data set [16] it was 0.19%. In addition, the clearance in data set [5] is 8.33 mL/min/kg. This molecule also came in with a bioavailability in data set [6] of 20.9%. The negative-log IC50 (pIC50) in [1] was 5.15 to 5.60; in data set [2] it was 7.17 to 7.77; in the data set with THP-1, 5.47. In addition, the Vd in [7] was found to be 0.46 L/kg. Further, the t1/2 in the data set with Rattus norvegicus [8] worked out at 3.69 h. The molecule also gave a half-life in data set [9] of 0.72 h. For the same molecule, the figures for the AUC(0-t) in data set [10] and in data set [12] were 2110 ng·h/mL and 4020 ng·h/mL, respectively. In the data set with Rattus norvegicus [11], this molecule showed a Cmax of 340 ng/mL. Also, the Tmax in the data set with Rattus norvegicus [13] is 3.42 h. In [14], this molecule displayed an AUC(0-inf) of 4020 ng·h/mL. The AUC with Rattus norvegicus [15] came to 2390 ng·h/mL.

Turning to `Cc1nnc2c(Nc3cccc(CN)c3)nc3ccccc3n12`, the pIC50 in data set [1] was below 5.00; in data set [2] it was 6.46.

`CCc1nnc2c(Nc3cccc(CNC(=O)OC(C)(C)C)c3)nc3ccccc3n12` showed a pIC50 in [2] below 5.00.
